Measurements taken from ChEMBL document CHEMBL1833900, “Potent inhibition of Norwalk virus by cyclic sulfamide derivatives” (Bioorg Med Chem, 2011).

Experiments:
Norwalk virus = experiment: Antiviral activity against Norwalk virus infected in human HG23 cells assessed as inhibition of viral replication after 24 hrs by qRT-PCR; assay type: functional; conditions: HG23, 24 h, read-out: ED50 (the source's name)
How it was run: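 HG23 cells (Norwalk virus replicon-bearing), one day old at 80–90% confluence, exposed to graded compound levels from 0 (mock-DMSO) to 10 µM. NV genome quantified by qRT-PCR; ED50 for genome levels taken at 24 h post-treatment. Values averaged over at least two independent experiments, mean ± standard deviation.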

[1] = Cytotoxicity against human HG23 cells after 48 hrs; assay type: cell-based; conditions: read-out: TD50
How it was run: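 Replicon-harboring HG23 cells exposed to graded compound levels from 0 (mock-DMSO) to 320 µM for 48 h. Viability read with a commercial cell cytotoxicity assay kit, and the median toxic dose (TD50) was calculated from it.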

Row | Structure (SMILES) | EC50 (Norwalk virus) | CC50 at 48 h [1]
1 | O=S1(=O)N(CCN2CCOCC2)CCN1Cc1cccc(Oc2ccccc2)c1 |  | 49 µM
2 | O=S1(=O)NCCN1Cc1ccc(OC(F)(F)F)cc1 | > 10 µM | 
3 | O=S1(=O)NCCN1Cc1cccc(OC(F)(F)F)c1 | > 10 µM | 
4 | O=S1(=O)NCCN1Cc1cccc(Cl)c1 | > 10 µM | 
5 | COc1cccc(CN2CCNS2(=O)=O)c1 | > 10 µM | 
6 | COc1ccc(CN2CCNS2(=O)=O)cc1 | > 10 µM | 
7 | O=S1(=O)NCCN1Cc1ccc(Cl)cc1 | > 10 µM | 
8 | CC(C)(C)OC(=O)N1CCN(Cc2cn(Cc3ccccc3)nn2)S1(=O)=O | > 10 µM | 
9 | O=S1(=O)NCCN1Cc1cn(Cc2ccccc2)nn1 | > 10 µM | 
10 | COc1ccc(Cn2cc(CN3CCNS3(=O)=O)nn2)cc1 | > 10 µM | 
11 | O=S1(=O)NCCN1CC1CCCN(Cc2ccccc2)C1 (configuration not stated) | > 10 µM | 
12 | COC(=O)CN1CCN(Cc2cccc(Oc3ccccc3)c2)S1(=O)=O | > 10 µM | 
13 | COC(=O)CCN1CCN(Cc2cccc(Oc3ccccc3)c2)S1(=O)=O | > 10 µM | 
14 | COC(=O)CCCN1CCN(Cc2cccc(Oc3ccccc3)c2)S1(=O)=O | > 10 µM | 
15 | COC(=O)CCCCCCN1CCN(Cc2cccc(Oc3ccccc3)c2)S1(=O)=O | > 10 µM | 
16 | COC(=O)c1ccc(CN2CCN(Cc3cccc(Oc4ccccc4)c3)S2(=O)=O)cc1 | > 10 µM | 
17 | O=C(O)CCN1CCN(Cc2cccc(Oc3ccccc3)c2)S1(=O)=O | > 10 µM | 
18 | O=C(O)CCCN1CCN(Cc2cccc(Oc3ccccc3)c2)S1(=O)=O | > 10 µM | 
19 | O=C(O)CCCCCCN1CCN(Cc2cccc(Oc3ccccc3)c2)S1(=O)=O | > 10 µM | 
20 | O=C(O)c1ccc(CN2CCN(Cc3cccc(Oc4ccccc4)c3)S2(=O)=O)cc1 | > 10 µM | 
21 | CN1CCN(Cc2cccc(Oc3ccccc3)c2)S1(=O)=O | > 10 µM | 
22 | CCN1CCN(Cc2cccc(Oc3ccccc3)c2)S1(=O)=O | > 10 µM | 
23 | N#CCN1CCN(Cc2cccc(Oc3ccccc3)c2)S1(=O)=O | > 10 µM | 
24 | O=S1(=O)N(Cc2ccccc2)CCN1Cc1cccc(Oc2ccccc2)c1 | > 10 µM | 
25 | O=S1(=O)N(Cc2ccc(F)cc2)CCN1Cc1cccc(Oc2ccccc2)c1 | > 10 µM | 
26 | NC(=O)CN1CCN(Cc2cccc(Oc3ccccc3)c2)S1(=O)=O | > 10 µM | 

Now from value to compound, other results behind:

Row | EC50 (Norwalk virus) | Structure (SMILES) | CC50 at 48 h [1]
27 | > 10 µM | CCCCc1ccc(CN2CCNS2(=O)=O)cc1 | 
28 | 4.1 µM | O=S1(=O)NCCN1Cc1cccc(Oc2ccccc2)c1 | 50 µM
29 | > 10 µM | O=S1(=O)NCCN1Cc1cccc(Oc2ccc(F)cc2)c1 | 98 µM
30 | 5.2 µM | O=S1(=O)NCCN1Cc1cccc(OCc2ccccc2)c1 | 18 µM
31 | > 10 µM | O=S1(=O)NCCN1Cc1cccc(O)c1 | 
32 | 5.8 µM | O=S1(=O)NCCN1Cc1ccc(Oc2ccccc2)cc1 | 57 µM
33 | 5.2 µM | CCCOc1ccc(CN2CCNS2(=O)=O)cc1 | 96 µM
34 | 9.8 µM | O=S1(=O)NCCN1Cc1ccc(OCc2ccccc2)cc1 | 159 µM
35 | > 10 µM | CCOc1ccc(CN2CCNS2(=O)=O)cc1 | 
36 | > 10 µM | CC(C)Oc1ccc(CN2CCNS2(=O)=O)cc1 | 
37 | 9.5 µM | CCCCOc1ccc(CN2CCNS2(=O)=O)cc1 | 
38 | > 10 µM | CCCc1ccc(CN2CCNS2(=O)=O)cc1 | 
39 | 9.7 µM | CC(C)Cc1ccc(CN2CCNS2(=O)=O)cc1 | 
40 | > 10 µM | CSc1ccc(CN2CCNS2(=O)=O)cc1 | 
41 | 9.8 µM | COc1ccc(Cn2cc(CN3CCN(C(=O)OC(C)(C)C)S3(=O)=O)nn2)cc1 | 
42 | 9.7 µM | COC(=O)CCCCN1CCN(Cc2cccc(Oc3ccccc3)c2)S1(=O)=O | 46 µM
43 | 7.8 µM | O=C(O)CN1CCN(Cc2cccc(Oc3ccccc3)c2)S1(=O)=O | 48 µM
44 | 6.1 µM | O=C(O)CCCCN1CCN(Cc2cccc(Oc3ccccc3)c2)S1(=O)=O | 100 µM
45 | 8.1 µM | O=S1(=O)N(Cc2cccnc2)CCN1Cc1cccc(Oc2ccccc2)c1 | 53 µM
46 | 4.3 µM | O=S1(=O)N(CCN2CCCCC2)CCN1Cc1cccc(Oc2ccccc2)c1 | 9.8 µM
